Source: PubChem BioAssay AID588750 (Vanderbilt Specialized Chemistry Center, 2011)
The source made the active and inactive calls.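 The calls were made as follows: active = compounds with a dose-dependent response, reported with half-maximal potency and percent of the acetylcholine maximum; inactive = the rest.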

What follows are molecules tested against Muscarinic acetylcholine receptor M3 (Rattus norvegicus) (UniProt P08483) (assay: potentiation of ACh response at rat M3 – CHO cells, Fluo-4 calcium mobilization, selectivity assay for M4 PAM project, dose response (AID 588750)). Settings: CHO rat M3, Fluo-4 calcium mobilization; series mostly up to 30 µM; percent of ACh max: at the top concentration.
Outline: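 Probe or stimulus – ACh EC20 addition, then ACh EC80 addition · System – CHO cells stably expressing cloned rat M3 muscarinic receptor · Timing – compound pre-incubation 144 s before ACh EC20, read at 37 °C · Benchmarks – maximal acetylcholine response at 1 mM for normalization · Measured by – kinetic calcium fluorescence with Fluo-4 AM dye loaded at 2.3 µM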

Percent of ACh max, inactive:
Cc1nc2sc(C(=O)NCc3ccncc3)c(N)c2c(C)c1Cl 16.7 [at 45.3 µM]
Cc1nc2sc(C(=O)NCCc3ccncc3)c(N)c2c(C)c1Cl 19.2
Cc1nc2sc(C(=O)NCc3cccc(F)c3F)c(N)c2c(C)c1Cl 15.9
Cc1nc2sc(C(=O)NCc3cccnc3)c(N)c2c(C)c1Cl 13.5 [at 45.3 µM]
Cc1nc2sc(C(=O)NCc3ccncn3)c(N)c2c(C)c1Cl 17.7
Cc1nc2sc(C(=O)NC3CC3)c(N)c2c(C)c1Cl 19.5
Cc1nc2sc(C(=O)NCc3nccs3)c(N)c2c(C)c1Cl 20.6
Cc1nc2sc(C(=O)NCc3ccc4c(c3)OCO4)c(N)c2c(C)c1Cl 14.8 [at 36.8 µM]
Cc1nc2sc(C(=O)NCc3ccccc3)c(N)c2c(C)c1Cl 14.2 [at 37.4 µM]
